Experimental data collected from several papers.
Protocols differ between the studies behind these lines.
Target: TRAF2 and NCK-interacting protein kinase (TNIK, Homo sapiens, UniProt Q9UKE5)

Compound	test	setting	remaining binding [%]
CC1=C(C#N)C(c2ccc3c(c2)c(NC(=O)c2ccccc2C)nn3C)C(C#N)=C(C)N1	cell-free assay, competition with immobilised ligand	1 µM	98
CCN1CCN(Cc2ccc(C(=O)Nc3ccc(C)c(Oc4ccc5c(c4)CC(=O)N5)c3)cc2C(F)(F)F)CC1	binding, competition with immobilised ligand	1 µM	79
Cc1cnc(Nc2ccc(C(=O)N3CCC(N4CCCC4)CC3)cc2)nc1-c1cc2ccccc2s1	binding, competition with immobilised ligand	1 µM	68
O=C(Nc1c[nH]nc1C(=O)NC1CCNCC1)c1cc(F)cc(F)c1	binding, competition with immobilised ligand	1 µM	100
C[C@H]1CCN(c2nccc(-c3cnn4ncccc34)n2)C1	binding	1 µM	100
CNC(=O)[C@@H]1CC[C@@H](n2c(-c3ccc4cnccc4c3)nc3ccc(C(=O)NCc4cccc(C(N)=O)c4)cc32)C1	binding, competition with immobilised ligand	1 µM	90
CCC(=O)N[C@@H]1CC[C@H](C(=O)N(C)c2ccc(-c3nc4ccccc4o3)cc2)C1	cell-free assay, competition with immobilised ligand	1 µM	100
O=C(c1ccc(Nc2ncc(Cl)c(-c3ccc(Cl)s3)n2)cc1)N1CCC(N2CCCC2)CC1	binding, competition with immobilised ligand	1 µM	43
CNC(=O)Nc1ccc2c(c1)CC[C@@]21OC(=O)N(CC(=O)N(Cc2ccc(F)cc2)[C@@H](C)C(F)(F)F)C1=O	cell-free assay, competition with immobilised ligand	1 µM	93
O=C(c1ccc(Nc2ncc(Cl)c(-c3cc4ccccc4s3)n2)cc1)N1CCC(N2CCCC2)CC1	binding, competition with immobilised ligand	1 µM	73
COc1ccnn2ncc(-c3ccnc(N(C)C)n3)c12	binding	1 µM	63
CC(=O)Nc1c(C(C)=O)c(=O)n(C)c2nc(-c3ccc(Cl)cc3Cl)c(-c3ccc(Cl)cc3)cc12	cell-free assay, competition with immobilised ligand	1 µM	100
CN(CCCC(F)(F)F)c1nccc(-c2cnn3ncccc23)n1	binding	1 µM	100
COc1cnc(Nc2cccc(S(N)(=O)=O)c2)nc1N1CCN(c2ccccc2)C(=O)C1	binding, competition with immobilised ligand	1 µM	76
CN([C@@H]1CCc2c(CC(=O)O)c3cc(S(C)(=O)=O)ccc3n2C1)S(=O)(=O)c1ccc(F)cc1	cell-free assay, competition with immobilised ligand	1 µM	100
CC1CCCN1c1nccc(-c2cnn3ncccc23)n1 (stereo not drawn)	binding	1 µM	95
CS(=O)(=O)N1CCCC(NC(=O)[C@H](CCC2CCCCC2)NC(=O)c2ccc(CNc3ncnc4c3nnn4-c3ccccc3)cc2)C1 (stereo partly drawn)	binding, competition with immobilised ligand	1 µM	45
Cc1cnn2ncc(-c3ccnc(N(C)C)n3)c2c1	binding	1 µM	80
c1cncc(-c2cccc(Nc3nccc(NC4CCCCC4)n3)c2)c1	binding, competition with immobilised ligand	10 µM	33
N[C@H]1CCN(c2nccc(-c3cnn4ncccc34)n2)C1	binding	1 µM	80
COc1ncc2cc3ccccc3nc2c1C#N	cell-free assay, competition with immobilised ligand	5 µM	100
